Reference: ChEMBL document CHEMBL4610044, “Synthesis and biological evaluation of novel indole-pyrazoline hybrid derivatives as potential topoisomerase 1 inhibitors” (Bioorg Med Chem Lett, 2020)
Calls of active or inactive are those of the source. The rule behind the calls is not given here.

Experiments:
Supercoiled DNA [1] = experiment: Binding affinity to supercoiled DNA (unknnown origin) at 50 uM by SPR assay; format: nucleic-acid assay
[2] = target: T1, DNA topoisomerase 1 (Homo sapiens) (UniProt P11387); experiment: Poison activity at Top1 (unknown origin) assessed as decrease in relaxed supercoiled DNA at 25 uM by […] based agarose gel electrophoresis relative to control; design: scale not given: the % may be the effect or the level left
T1 sequence (whole entry): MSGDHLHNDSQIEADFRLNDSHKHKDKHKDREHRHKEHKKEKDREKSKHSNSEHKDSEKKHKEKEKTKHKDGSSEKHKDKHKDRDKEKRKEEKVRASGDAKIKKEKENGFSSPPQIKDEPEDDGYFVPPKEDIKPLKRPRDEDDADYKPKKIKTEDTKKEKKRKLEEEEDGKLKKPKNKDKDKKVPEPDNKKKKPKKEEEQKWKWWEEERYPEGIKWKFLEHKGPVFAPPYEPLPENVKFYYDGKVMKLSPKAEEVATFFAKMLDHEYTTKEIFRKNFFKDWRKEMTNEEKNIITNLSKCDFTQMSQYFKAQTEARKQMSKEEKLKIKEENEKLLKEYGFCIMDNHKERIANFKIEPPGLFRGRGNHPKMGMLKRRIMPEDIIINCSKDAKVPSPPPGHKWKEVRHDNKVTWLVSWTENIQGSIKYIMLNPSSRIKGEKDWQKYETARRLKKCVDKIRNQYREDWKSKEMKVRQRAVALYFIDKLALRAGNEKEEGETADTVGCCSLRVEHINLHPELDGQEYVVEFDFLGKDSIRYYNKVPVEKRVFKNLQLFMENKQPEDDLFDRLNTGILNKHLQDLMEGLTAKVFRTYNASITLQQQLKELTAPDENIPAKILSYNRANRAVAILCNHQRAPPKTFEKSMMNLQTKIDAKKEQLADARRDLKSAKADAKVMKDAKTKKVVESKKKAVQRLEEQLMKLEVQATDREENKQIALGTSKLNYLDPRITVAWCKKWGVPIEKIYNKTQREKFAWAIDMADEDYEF

[3] = target: T1, DNA topoisomerase 1 (Homo sapiens); experiment: Poison activity at Top1 (unknown origin) assessed as increase in supercoiled DNA at 125 uM by ethidium bromide staining based agarose gel electrophoresis relative to control
[4] = target: T1, DNA topoisomerase 1 (Homo sapiens); experiment: Poison activity at Top1 (unknown origin) assessed as decrease in relaxed supercoiled DNA at 300 uM
Method in brief: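 The screen used a Top1-mediated relaxation assay, with compounds at 300 µM and camptothecin as positive control. Supercoiled and relaxed/Top1-bound DNA were resolved as separate bands on agarose gel.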

[5] = target: T1, DNA topoisomerase 1 (Homo sapiens); experiment: Poison activity at Top1 (unknown origin) assessed as increase in supercoiled DNA at 25 uM by […] relative to control
DNA = experiment: Binding affinity at Escherichia coli pBR322 DNA assessed as unwinding of supercoiled DNA incubated for 30 mins in presence of topoisomerase 1 by agarose gel based electrophoresis; format: nucleic-acid assay
[6] = target: T1, DNA topoisomerase 1 (Homo sapiens); experiment: Poison activity at Top1 (unknown origin) assessed as increase in supercoiled DNA by ethidium bromide staining based agarose gel electrophoresis
Method in brief: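 In a semi-quantitative Top1 relaxation assay, compound was tested at several concentrations, including 25 and 125 µM, and camptothecin at 1, 5, 25 and 125 µM. Supercoiled DNA was quantified from gel bands as a percentage of total DNA.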

Supercoiled DNA [7] = experiment: Binding affinity to supercoiled DNA (unknown origin) by SPR assay; format: nucleic-acid assay

| SMILES | Activity (Supercoiled DNA [1]) | Activity [2] [%] | also measured |
| --- | --- | --- | --- |
| Cc1ccc(S(=O)(=O)n2cc(C3=NN(c4ccccc4)C(c4ccccc4)C3)c3ccccc32)cc1 (stereo not drawn) | inactive | 40 to 79 |  |
| CC(C)c1ccc(C2CC(c3cn(S(=O)(=O)c4ccccc4)c4ccccc34)=NN2c2ccccc2)cc1 (stereo not drawn) | inactive | 40 to 79 |  |
| CC(C)c1ccc(C2CC(c3cn(S(=O)(=O)c4cccc5ccccc45)c4ccccc34)=NN2c2ccccc2)cc1 (stereo not drawn) | inactive | 40 to 79 |  |
| COc1ccc(C2CC(c3cn(S(=O)(=O)c4ccc(C)cc4)c4ccccc34)=NN2c2ccccc2)cc1 (stereo not drawn) | inactive | < 40 |  |
| Cc1ccc(S(=O)(=O)n2cc(C3=NN(c4ccccc4)C(c4ccc(C(C)C)cc4)C3)c3ccccc32)cc1 (stereo not drawn) | inactive | < 40 |  |
| CC[C@@]1(O)C(=O)OCc2c1cc1n(c2=O)Cc2cc3ccccc3nc2-1 |  |  | Activity [3]: 48% |
| O=S(=O)(c1ccccc1)n1cc(C2=NN(c3ccccc3)C(c3ccccc3)C2)c2ccccc21 (stereo not drawn) | inactive | 40 to 79 |  |
| O=S(=O)(c1cccc2ccccc12)n1cc(C2=NN(c3ccccc3)C(c3cccc4ccccc34)C2)c2ccccc21 (stereo not drawn) | inactive | < 40 |  |
| COc1ccc(C2CC(c3cn(S(=O)(=O)c4cccc5ccccc45)c4ccccc34)=NN2c2ccccc2)cc1 (stereo not drawn) | inactive | < 40 |  |
| O=S(=O)(c1cccc2ccccc12)n1cc(C2=NN(c3ccccc3)C(c3ccccc3Br)C2)c2ccccc21 (stereo not drawn) | inactive | < 40 |  |
| Cc1ccc(C2CC(c3cn(S(=O)(=O)c4ccccc4)c4ccccc34)=NN2c2ccccc2)cc1 (stereo not drawn) | inactive | < 40 | Activity [4]: Active |
| O=S(=O)(c1cccc2ccccc12)n1cc(C2=NN(c3ccccc3)C(c3ccc(Cl)cc3)C2)c2ccccc21 (stereo not drawn) | inactive | < 40 |  |
| COc1cc(C2CC(c3cn(S(=O)(=O)c4ccc(C)cc4)c4ccccc34)=NN2c2ccccc2)cc(OC)c1OC (stereo not drawn) | inactive | 40 to 79 |  |
| Cc1ccc(S(=O)(=O)n2cc(C3=NN(c4ccccc4)C(c4ccccc4Br)C3)c3ccccc32)cc1 (stereo not drawn) | inactive | < 40 |  |
| O=S(=O)(c1cccc2ccccc12)n1cc(C2=NN(c3ccccc3)C(c3ccccc3)C2)c2ccccc21 (stereo not drawn) | inactive | < 40 |  |
| O=S(=O)(c1ccccc1)n1cc(C2=NN(c3ccccc3)C(c3ccc(Cl)cc3)C2)c2ccccc21 (stereo not drawn) | inactive | < 40 |  |
| O=[N+]([O-])c1cccc(C2CC(c3cn(S(=O)(=O)c4ccccc4)c4ccccc34)=NN2c2ccccc2)c1 (stereo not drawn) | inactive | < 40 |  |
| O=S(=O)(c1ccccc1)n1cc(C2=NN(c3ccccc3)C(c3cccc4ccccc34)C2)c2ccccc21 (stereo not drawn) | inactive | > 80 | Activity [5]: 61%; Activity (DNA): inactive; Activity [3]: 74%; Activity [6]: Dose-dependent effect |
| COc1cc(C2CC(c3cn(S(=O)(=O)c4ccccc4)c4ccccc34)=NN2c2ccccc2)cc(OC)c1OC (stereo not drawn) | inactive | 40 to 79 |  |
| O=S(=O)(c1ccccc1)n1cc(C2=NN(c3ccccc3)C(c3ccccc3Br)C2)c2ccccc21 (stereo not drawn) | inactive | < 40 |  |
| CC[n+]1c(-c2ccccc2)c2cc(N)ccc2c2ccc(N)cc21 [HOMIDIUM BROMIDE] |  |  | Kd (Supercoiled DNA [7]): 1200 nM; Activity (DNA): Active |
| COc1ccc(C2CC(c3cn(S(=O)(=O)c4ccccc4)c4ccccc34)=NN2c2ccccc2)cc1 (stereo not drawn) | inactive | 40 to 79 |  |
| Cc1ccc(S(=O)(=O)n2cc(C3=NN(c4ccccc4)C(c4cccc5ccccc45)C3)c3ccccc32)cc1 (stereo not drawn) | inactive | 40 to 79 |  |
| Brc1ccccc1C1CC(c2c[nH]c3ccccc23)=NN1c1ccccc1 (stereo not drawn) | inactive | < 40 | Activity [4]: Active |
